Experiments:
Format in all cases: functional
Rattus norvegicus [1] = assay: Diuretic activity in Wistar rat assessed as volume of excreted urine at 50 mg/kg, po measured after 0 to 5 hrs relative to urea-treated control
How it was run: (§1)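 Female Wistar rats (150-200 g), groups of six, fasted 16 h, dosed orally at 50 mg/kg in 1% saline (15 mL/kg). Housed singly in metabolic cages with water ad libitum. Urine collected 0-5 h and 5-24 h. Na+ and K+ measured by flame photometry as mean mequiv, volume as mean mL. Each expressed as a ratio to a urea group (1000 mg/kg) run alongside vehicle control.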

Rattus norvegicus [2] = assay: Diuretic activity in Wistar rat assessed as sodium level in excreted urine at 50 mg/kg, po measured after 0 to 5 hrs by flame photometric analysis relative to urea-treated control; how it was run: as §1
Rattus norvegicus [3] = assay: Diuretic activity in Wistar rat assessed as potassium level in excreted urine at 50 mg/kg, po measured after 0 to 5 hrs by flame photometric analysis relative to urea-treated control; how it was run: as §1
Rattus norvegicus [4] = assay: Diuretic activity in Wistar rat assessed as volume of excreted urine at 50 mg/kg, po measured after 5 to 24 hrs relative to urea-treated control; how it was run: as §1
Rattus norvegicus [5] = assay: Diuretic activity in Wistar rat assessed as sodium level in excreted urine at 50 mg/kg, po measured after 5 to 24 hrs by flame photometric analysis relative to urea-treated control; how it was run: as §1
Rattus norvegicus [6] = assay: Diuretic activity in Wistar rat assessed as potassium level in excreted urine at 50 mg/kg, po measured after 5 to 24 hrs by flame photometric analysis relative to urea-treated control; how it was run: as §1

For `CCCC(=O)N1CCc2cc(S(N)(=O)=O)c(Cl)cc21`, the Ratio (Rattus norvegicus [1]) was 0.54, the Ratio (Rattus norvegicus [2]) was 1.04 and the Ratio (Rattus norvegicus [3]) was 0.53. It also gave a Ratio (Rattus norvegicus [4]) of 0.96, a Ratio (Rattus norvegicus [5]) of 1.3 and a Ratio (Rattus norvegicus [6]) of 1.17.

Work on `CC(=O)N1CCc2cc(S(N)(=O)=O)c(Cl)cc21` yielded a Ratio (Rattus norvegicus [1]) of 0.53, a Ratio (Rattus norvegicus [2]) of 0.63 and a Ratio (Rattus norvegicus [3]) of 0.53. For the same compound, the Ratio (Rattus norvegicus [4]) was 0.72, the Ratio (Rattus norvegicus [5]) was 1.09 and the Ratio (Rattus norvegicus [6]) was 1.1.

`CCCCN1CCc2cc(S(N)(=O)=O)c(Cl)cc21` gave a Ratio (Rattus norvegicus [1]) of 0.7, a Ratio (Rattus norvegicus [2]) of 0.98 and a Ratio (Rattus norvegicus [3]) of 0.78. The Ratio (Rattus norvegicus [4]) was 0.9, the Ratio (Rattus norvegicus [5]) was 1.15 and the Ratio (Rattus norvegicus [6]) was 1.06.

`NS(=O)(=O)c1cc2c(cc1Cl)N=CNS2(=O)=O` [CHLOROTHIAZIDE] showed a Ratio (Rattus norvegicus [1]) of 1.3, a Ratio (Rattus norvegicus [2]) of 1.9 and a Ratio (Rattus norvegicus [3]) of 1.5. It also gave a Ratio (Rattus norvegicus [4]) of 1, a Ratio (Rattus norvegicus [5]) of 1.1 and a Ratio (Rattus norvegicus [6]) of 1.

`NS(=O)(=O)c1cc2c(cc1Cl)N(C(=O)c1ccco1)CC2` showed a Ratio (Rattus norvegicus [1]) of 0.31, a Ratio (Rattus norvegicus [2]) of 0.46 and a Ratio (Rattus norvegicus [3]) of 0.38. The Ratio (Rattus norvegicus [4]) was 0.87, the Ratio (Rattus norvegicus [5]) was 1.2 and the Ratio (Rattus norvegicus [6]) was 1.23.

Work on `NS(=O)(=O)c1cc2c(cc1Cl)N(Cc1ccco1)CC2` yielded a Ratio (Rattus norvegicus [1]) of 0.15, a Ratio (Rattus norvegicus [2]) of 0.29 and a Ratio (Rattus norvegicus [3]) of 0.24. For the same compound, the Ratio (Rattus norvegicus [4]) was 1, the Ratio (Rattus norvegicus [5]) was 1.09 and the Ratio (Rattus norvegicus [6]) was 1.29.

Compound `NS(=O)(=O)c1cc2c(cc1Cl)N(C(=O)c1ccccc1)CC2` has a Ratio (Rattus norvegicus [1]) of 0.83, a Ratio (Rattus norvegicus [2]) of 0.79 and a Ratio (Rattus norvegicus [3]) of 0.41. It also gave a Ratio (Rattus norvegicus [4]) of 0.85, a Ratio (Rattus norvegicus [5]) of 1.08 and a Ratio (Rattus norvegicus [6]) of 1.1.

`NS(=O)(=O)c1cc(C(=O)NN2CCc3cc(S(N)(=O)=O)c(Cl)cc32)ccc1Cl` showed a Ratio (Rattus norvegicus [1]) of 0.99, a Ratio (Rattus norvegicus [2]) of 1.47 and a Ratio (Rattus norvegicus [3]) of 1.09. The Ratio (Rattus norvegicus [4]) was 1.26, the Ratio (Rattus norvegicus [5]) was 1.24 and the Ratio (Rattus norvegicus [6]) was 1.18.

For `NS(=O)(=O)c1cc2c(cc1Cl)N(Cc1ccccc1)CC2`, the Ratio (Rattus norvegicus [1]) was 0.77, the Ratio (Rattus norvegicus [2]) was 1 and the Ratio (Rattus norvegicus [3]) was 0.73. For the same compound, the Ratio (Rattus norvegicus [4]) was 1.8, the Ratio (Rattus norvegicus [5]) was 1.3 and the Ratio (Rattus norvegicus [6]) was 1.2.

Work on `Cl.NS(=O)(=O)c1cc2c(cc1Cl)NCC2` yielded a Ratio (Rattus norvegicus [1]) of 0.62, a Ratio (Rattus norvegicus [2]) of 0.95 and a Ratio (Rattus norvegicus [3]) of 0.76. The Ratio (Rattus norvegicus [4]) was 0.94, the Ratio (Rattus norvegicus [5]) was 1.02 and the Ratio (Rattus norvegicus [6]) was 0.83.

`NS(=O)(=O)c1cc(C(=O)O)c(NCc2ccco2)cc1Cl` [FUROSEMIDE] was tested, and the Ratio (Rattus norvegicus [1]) was 2.75, the Ratio (Rattus norvegicus [2]) was 9.63 and the Ratio (Rattus norvegicus [3]) was 1.12. The Ratio (Rattus norvegicus [4]) was 1.08, the Ratio (Rattus norvegicus [5]) was 0.96 and the Ratio (Rattus norvegicus [6]) was 1.31.

— ChEMBL document CHEMBL3227929, “Synthesis and evaluation for diuretic activity of 1-substituted 6-chloro-5-sulfamylindolines” (1979)
